# A1 apoptosis 2 = A1 inhibition read as caspase activation; MEF A1-2A-BIM cells, caspase-Glo luminescence, 3 h; percent of clofoctol response, DMSO zero; caspase activation, % (concentration not given with the values); 24,000 tested, under 10 active; AID 2465; in the data active means caspase activation above about 5.9%; inconclusive means no clear call, values can overlap the other calls; inactive means below about 2.2%
#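 Material: A1-2A-BIM-expressing MEF cells. Buffer or medium: RPMI-1640 plus 10% FBS. Incubation: cells settled overnight, compound exposure 3 h at 37 °C, 5% CO2. Signal: Caspase-Glo 3/7 luminescence, 1 h at room temperature.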
# INS-1E rescue = INS-1E beta cell protection from cytokine death. INS-1E cytokine-induced death, ATP luminescence, 48 h; normalised: neutral wells 0, positive control 100. 20,000 tested, 0.1% active. AID 488910. protection from cytokine-induced ATP loss, % at 10 µM;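 active means mean replicate protection from cytokine-induced ATP loss at least 50% and at least 75% of replicates each reaching 50%; inconclusive means meets only one of the two criteria, mean or replicate share; inactive means fails both the mean and replicate share criteria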
#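 Test system: INS-1E rat cells | Quantity: 8000 cells per well | Medium: Phenol-red-free RPMI with 5% fetal bovine serum | Reagent: Cytokine cocktail of IFN-γ, TNF-α and IL-1β | Doses: One compound concentration, pin transfer | Timing: 48 h co-treatment, 10 min post-lysis read | Technique: Luminescent ATP assay (CellTiter-Glo)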
# T cruzi HTS = intracellular Trypanosoma cruzi inhibition; 22,000 tested, 4.9% active; intracellular Trypanosoma cruzi in host cells, plate reader; activity score (inhibition), % at 5.01 µM; in the data active means activity score above about 55%; inconclusive means no clear call, values can overlap the other calls;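 further: parasites and compound incubated about four days before reading; 0% = median of neutral control wells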
# * hit, by the source's call; ? = inconclusive; nt = no result shown. The full list was thinned out, with hits kept by preference.
SMILES,A1 apoptosis 2,INS-1E rescue,T cruzi HTS
O=C(N/N=C/c1cc(Cl)cc(Cl)c1O)c1ccccc1O,-10,-115,73*
C[C@H](CO)N1C[C@H](C)[C@H](CN(C)C(=O)Nc2ccc(C(F)(F)F)cc2)Oc2ccc(NC(=O)Nc3cccc4ccccc34)cc2CC1=O,0,-19,9
C[C@@H]1CN([C@H](C)CO)C(=O)c2cc(NC(=O)Nc3cccc4ccccc34)ccc2O[C@H]1CN(C)Cc1ccc(-c2ccccc2)cc1,0,-12,86*
C[C@H](CO)N1C[C@H](C)[C@H](CN(C)Cc2ccc3c(c2)OCO3)Oc2c(NC(=O)c3ccncc3)cccc2C1=O,2,-1,64*
C[C@@H]1CN([C@H](C)CO)C(=O)Cc2cc(NC(=O)Nc3cccc4ccccc34)ccc2O[C@@H]1CN(C)Cc1ccc(-c2ccccc2)cc1,1,-2,?
Cc1ccc(S(=O)(=O)Nc2ccc3c(c2)CC(=O)N([C@H](C)CO)C[C@@H](C)[C@@H](CN(C)S(=O)(=O)c2ccccc2)O3)cc1,nt,1,69*
C[C@@H]1CN([C@@H](C)CO)C(=O)c2cccc(NC(=O)Nc3ccccc3)c2O[C@@H]1CN(C)Cc1ccc(C(=O)Nc2ccccc2N)cc1,nt,46,66*
C[C@@H]1CN([C@@H](C)CO)C(=O)Cc2cc(NC(=O)Nc3ccc(F)cc3)ccc2O[C@@H]1CN(C)Cc1ccc(Oc2ccccc2)cc1,nt,0,75*
C[C@@H]1CN([C@@H](C)CO)C(=O)c2cccc(NS(=O)(=O)c3cccs3)c2O[C@H]1CN(C)S(=O)(=O)c1ccc(F)cc1,nt,4,-6
COc1ccc(S(=O)(=O)Nc2ccc3c(c2)CC(=O)N([C@H](C)CO)C[C@@H](C)[C@@H](CN(C)Cc2ccccc2)O3)cc1,0,-6,63*
C[C@H](CO)N1C[C@H](C)[C@H](CN(C)S(=O)(=O)c2ccc(C#N)cc2)Oc2ncc(C#Cc3ccc(C(F)(F)F)cc3)cc2C1=O,1,-11,87*
Cc1noc(C)c1S(=O)(=O)N(C)C[C@@H]1Oc2ccc(NS(=O)(=O)c3ccccc3)cc2CC(=O)N([C@@H](C)CO)C[C@@H]1C,nt,4,6
C[C@H](CO)N1C[C@H](C)[C@@H](CN(C)S(=O)(=O)c2cccs2)OCCCC[C@H](C)Oc2ccc(NC(=O)Nc3ccc(C(F)(F)F)cc3)cc2C1=O,-1,nt,nt
C[C@H](CO)N1C[C@H](C)[C@@H](CN(C)C(=O)Nc2cccc3ccccc23)Oc2ccc(NC(=O)Nc3cccc4ccccc34)cc2C1=O,1,-11,1
C[C@H](CO)N1C[C@H](C)[C@H](CN(C)Cc2ccc(Cl)c(Cl)c2)Oc2ccc(NC(=O)Nc3ccc(C(F)(F)F)cc3)cc2CC1=O,nt,-9,63*
Cc1noc(C)c1S(=O)(=O)Nc1ccc2c(c1)CC(=O)N([C@H](C)CO)C[C@@H](C)[C@H](CN(C)Cc1ccc(C(=O)Nc3ccccc3N)cc1)O2,-1,-2,28
COc1ccc(S(=O)(=O)Nc2ccc3c(c2)C(=O)N([C@@H](C)CO)C[C@H](C)[C@H](CN(C)Cc2ccc(Oc4ccccc4)cc2)O3)cc1,nt,-48,74*
CC(C)NC(=O)Nc1ccc2c(c1)CC(=O)N([C@H](C)CO)C[C@H](C)[C@H](CN(C)Cc1ccc(C(=O)O)cc1)O2,1,4,-12
C[C@@H]1CN([C@H](C)CO)C(=O)CCCn2nncc2CO[C@H]1CN(C)Cc1ccc(-c2ccccc2)cc1,nt,-9,10
O=C(N/N=C/c1cccnc1Cl)c1ccccn1,-7,0,-8
C[C@H]1CN([C@@H](C)CO)C(=O)c2cc(NS(=O)(=O)c3cccs3)ccc2O[C@H]1CN(C)C(=O)Nc1ccc(F)cc1,-1,-9,-13
C[C@@H]1CN([C@H](C)CO)C(=O)c2cccc(NC(=O)c3ccc(-c4nccs4)cc3)c2O[C@H]1CN(C)Cc1ccc(-c2ccccc2)cc1,nt,-3,43
C[C@@H]1CN([C@H](C)CO)C(=O)Cc2cc(NC(=O)c3ccncc3)ccc2O[C@H]1CN(C)Cc1ccc(Oc2ccccc2)cc1,nt,5,51
C[C@H]1CN([C@@H](C)CO)C(=O)Cc2cc(NS(=O)(=O)c3ccccc3)ccc2O[C@H]1CN(C)Cc1ccc(C(F)(F)F)cc1,nt,-1,48
C[C@@H]1CN([C@@H](C)CO)C(=O)c2cc(NS(=O)(=O)c3ccccc3)ccc2O[C@@H]1CN(C)Cc1ccc(-c2ccccc2)cc1,nt,-59,27
SMILES,A1 apoptosis 2,INS-1E rescue,T cruzi HTS
C[C@H]1CN([C@@H](C)CO)C(=O)c2cc(NC(=O)Nc3ccccc3)ccc2O[C@@H]1CN(C)Cc1ccc2c(c1)OCO2,1,nt,-7
COc1ccc(NC(=O)Nc2cccc3c2O[C@@H](CN(C)C(=O)Nc2cccc4ccccc24)[C@@H](C)CN([C@H](C)CO)C3=O)cc1,-1,-5,-2
C[C@H](CO)N1C[C@H](C)[C@H](CN(C)Cc2ccc(C(=O)Nc3ccccc3N)cc2)Oc2ccc(NC(=O)C3CCCCC3)cc2CC1=O,nt,29,61*
Cc1ccc(S(=O)(=O)Nc2cccc3c2O[C@@H](CN(C)Cc2ccc4c(c2)OCO4)[C@@H](C)CN([C@H](C)CO)C3=O)cc1,nt,-8,-11
CC(C)NC(=O)Nc1ccc2c(c1)CC(=O)N([C@H](C)CO)C[C@H](C)[C@H](CN(C)Cc1ccc(C(=O)Nc3ccccc3N)cc1)O2,nt,6,68*
COc1ccc(S(=O)(=O)N(C)C[C@@H]2OCCCC[C@@H](C)Oc3ccc(NC(=O)Nc4ccc(C(F)(F)F)cc4)cc3C(=O)N([C@H](C)CO)C[C@H]2C)cc1,2,nt,nt
O=C(N/N=C/c1ccccc1Cl)c1ccccc1O,nt,-26,-8
C[C@@H]1CN([C@@H](C)CO)C(=O)c2cc(NC(=O)CCN3CCOCC3)ccc2O[C@@H]1CN(C)S(C)(=O)=O,nt,4,-15
CC(C)(C)OC(=O)Nc1cccc(/C=N/NC(=O)c2ccc(C(=O)NO)cc2)c1,1,9,-17
C[C@H]1CN([C@@H](C)CO)C(=O)c2cc(N(C)C)ccc2O[C@@H]1CN(C)Cc1ccc(C(=O)Nc2ccccc2N)cc1,nt,29,34
C[C@H](CO)N1C[C@H](C)[C@H](CN(C)C)Oc2ncc(-c3cccc(F)c3)cc2C1=O,nt,nt,71*
Cc1ccc(S(=O)(=O)N(C)C[C@@H]2Oc3ncc(C#Cc4ccccc4)cc3C(=O)N([C@H](C)CO)C[C@@H]2C)cc1,0,-15,57*
COc1ccc(NC(=O)Nc2ccc3c(c2)C(=O)N([C@@H](C)CO)C[C@@H](C)[C@H](CN(C)Cc2ccc(C(F)(F)F)cc2)OCCCC[C@@H](C)O3)cc1,1,nt,nt
COc1ccc(NC(=O)Nc2ccc3c(c2)C(=O)N([C@@H](C)CO)C[C@H](C)[C@H](CN(C)Cc2ccc(Cl)c(Cl)c2)O3)cc1,nt,-20,16

# Compound activity (PubChem BioAssay)
